Source: ChEMBL document CHEMBL1131591, “2-Fluoro-4-pyridinylmethyl analogues of linopirdine as orally active acetylcholine release-enhancing agents with good efficacy and duration of action” (J Med Chem, 1998)

What was measured:
[1] = test system: Rattus norvegicus; assay: Compound was tested in vivo for microdialysis ACh release after peroral administration of 20 mg/kg methocel at the duration of 140 minutes; format: functional; conditions: route oral
Procedure, shortened: (§1)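 Freely moving rats under brain microdialysis. Dialysate injected onto HPLC every 20 min to measure ACh. Compound or vehicle given orally after the fourth 20-min collection, usually 14 collections in total. Vehicle was water or a suspension in […] methocel in water, bead-milled overnight. Peak reported as percent increase over baseline (control = 0). Duration is the number of consecutive minutes at significance.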

[2] = test system: Rattus norvegicus; assay: Compound was tested in vivo for microdialysis ACh release after peroral administration of 5 mg/kg suspended in water at the duration of 20 minutes; format: functional; conditions: route oral; procedure, shortened: as §1
[3] = species on record: Rattus norvegicus; assay: Compound was tested in vitro for its ability to enhance the K+-stimulated release of [3H]acetylcholine from rat hippocampal slices preloaded with [3H]-Choline.; format: functional; conditions: Hippocampus
Procedure, shortened: (§2)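 Superfused rat hippocampal slices preloaded with [3H]choline. Release evoked for 4 min at two points (S1, S2) by raising K+ in the medium to 25 mM. Compound added after S1 and kept in the medium through S2. Enhancement taken as the S2/S1 ratio, expressed as percent of control (control = 100%). EC50 taken as the concentration giving 50% of the compound's peak efficacy. At least three determinations per point.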

[4] = test system: Rattus norvegicus; assay: Compound was tested in vivo for microdialysis ACh release after peroral administration of 10 mg/kg suspended in methocel at the duration of 80 minutes; format: functional; conditions: route oral; procedure, shortened: as §1
[5] = species on record: Rattus norvegicus; assay: Compound was tested in vitro for its ability to enhance the K+-stimulated release of [3H]acetylcholine from rat hippocampal slices preloaded with [3H]choline at 10 uM; format: functional, Hippocampus; procedure, shortened: as §2
[6] = test system: Rattus norvegicus; assay: Compound was tested in vivo for microdialysis ACh release after peroral administration of 10 mg/kg water at the duration of 100 minutes; format: functional; conditions: route oral; procedure, shortened: as §1
[7] = test system: Rattus norvegicus; assay: Compound was tested in vivo for microdialysis ACh release after peroral administration of 5 mg/kg suspended in water; format: functional; conditions: route oral; procedure, shortened: as §1
[8] = species on record: Rattus norvegicus; assay: Compound was tested in vitro for its ability to enhance the K+-stimulated release of [3H]acetylcholine from rat hippocampal slices preloaded with [3H]choline at 3 uM; format: functional, Hippocampus; procedure, shortened: as §2
[9] = test system: Rattus norvegicus; assay: Compound was tested in vivo for microdialysis ACh release after peroral administration of 1 mg/kg methocel at the duration of >120 minutes; format: functional; conditions: route oral; procedure, shortened: as §1
[10] = test system: Rattus norvegicus; assay: Compound was tested in vivo for microdialysis ACh release after peroral administration of 0.5 mg/kg suspended in methocel; format: functional; conditions: route oral; procedure, shortened: as §1
[11] = test system: Rattus norvegicus; assay: Compound was tested in vivo for microdialysis ACh release after peroral administration of 10 mg/kg water at the duration of >40 minutes; format: functional; conditions: route oral; procedure, shortened: as §1
[12] = test system: Rattus norvegicus; assay: Compound was tested in vivo for microdialysis ACh release after peroral administration of 1 mg/kg suspended in methocel at the duration of 120 minutes; format: functional; conditions: route oral; procedure, shortened: as §1
[13] = test system: Rattus norvegicus; assay: Compound was tested in vivo for microdialysis ACh release after peroral administration of 5 mg/kg methocel at the duration of >80 minutes; format: functional; conditions: route oral; procedure, shortened: as §1
[14] = test system: Rattus norvegicus; assay: Compound was tested in vivo for microdialysis ACh release after peroral administration of 10 mg/kg methocel; format: functional; conditions: route oral; procedure, shortened: as §1
[15] = species on record: Rattus norvegicus; assay: Compound was tested in vitro for its ability to enhance the K+-stimulated release of [3H]acetylcholine from rat hippocampal slices preloaded with [3H]-Choline at 1 uM; format: functional, Hippocampus; procedure, shortened: as §2
[16] = test system: Rattus norvegicus; assay: Compound was tested in vivo for microdialysis ACh release after peroral administration of 5 mg/kg methocel at the duration of 100 minutes; format: functional; conditions: route oral; procedure, shortened: as §1

O=C1N(c2ccccc2)c2ccccc2C1(Cc1ccncc1)Cc1ccncc1 [LINOPIRDINE]
Increase over control [1]: 117% | Increase over control [2]: 50% | EC50 [3]: 4500 nM | Increase over control [4]: 65% | Control [5]: 337%

O=C1c2ccccc2C(Cc2ccncc2)(Cc2ccncc2)c2ccccc21
Increase over control [6]: 127% | Increase over control [7]: 18% | EC50 [3]: 450 nM | Control [5]: 600%

O=C1c2ccccc2C(Cc2ccnc(F)c2)(Cc2ccnc(F)c2)c2ccccc21
Control [8]: 413% | Increase over control [9]: 115% | Increase over control [10]: 40% | EC50 [3]: 830 nM

Fc1cc(CC2(Cc3ccncc3)c3ccccc3-c3ncccc32)ccn1 (configuration not stated)
Increase over control [11]: 52% | Increase over control [7]: 47% | EC50 [3]: 1080 nM | Control [5]: 317%

Fc1cc(CC2(Cc3ccnc(F)c3)c3ccccc3-c3ncccc32)ccn1
Control [8]: 440% | EC50 [3]: 1600 nM | Increase over control [12]: 74% | Increase over control [13]: 201%

O=C1N(c2ccccc2)c2ccccc2C1(Cc1ccncc1)Cc1ccnc(F)c1 (configuration not stated)
Increase over control [14]: 27% | EC50 [3]: 10000 nM | Control [5]: 433%

O=C1c2ccccc2C(Cc2ccncc2)(Cc2ccnc(F)c2)c2ccccc21
Control [15]: 452% | Increase over control [16]: 75% | EC50 [3]: 410 nM

O=C1N(c2ccccc2)c2ccccc2C1(Cc1ccnc(F)c1)Cc1ccnc(F)c1
Increase over control [14]: 44% | EC50 [3]: 15200 nM | Control [5]: 326%

c1ccc2c(c1)-c1ncccc1C2(Cc1ccncc1)Cc1ccncc1
EC50 [3]: 4120 nM | Control [5]: 725%
